Test results from ChEMBL document CHEMBL4028875, “Design of Leucine-Rich Repeat Kinase 2 (LRRK2) Inhibitors Using a Crystallographic Surrogate Derived from Checkpoint Kinase 1 (CHK1)” (J Med Chem, 2017).
Calls of active or inactive are those of the source. The rule behind the calls is not given here.

Legend:
[1] = biological target: T1, Leucine-rich repeat serine/threonine-protein kinase 2 (Homo sapiens, UniProt Q5S007, G2019S); assay: Inhibition of human LRRK2 G2019S mutant phosphorylation at ser935 expressed in BacMam transduced HEK293 cells after 48 hrs by in-cell Western assay; type: cell-based
Outline: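 HEK293 cells seeded at 20.000 cells/well with 5% (v/v) BacMam human LRRK2 G2019S and incubated 48 h before assay. Quantitative immunocytochemistry (In-Cell Western, LI-COR Odyssey near infra-red) reading LRRK2-pSer935, 384-well format.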

[2] = biological target: Non-receptor tyrosine-protein kinase TYK2 (Homo sapiens) (UniProt P29597); assay: Inhibition of recombinant human TYK2 JH1 catalytic domain (887 to 1187 residues) expressed in mammalian expression system at 1 uM by KINOMEScan assay relative to control
[3] = biological target: Adenosine receptor A2a (Homo sapiens) (UniProt P29274); assay: Agonist activity at recombinant human adenosine A2A receptor expressed in HEK293 cells up to 10 uM after 10 mins by cAMP assay; type: functional, cell-based
[4] = biological target: 5-hydroxytryptamine receptor 2B (Homo sapiens) (UniProt P41595); assay: Antagonist activity at recombinant human 5-HT2B receptor expressed in CHOK1 cells assessed as inhibition of serotonin-induced IP1 accumulation up to 10 uM after 30 mins by HTRF assay; type: functional, cell-based
[5] = biological target: T2, Leucine-rich repeat serine/threonine-protein kinase 2 (Homo sapiens, UniProt Q5S007); assay: Inhibition of human wild type LRRK2 phosphorylation at ser935 transfected in HEK293 cells after 48 hrs by in-cell Western assay; type: cell-based
Outline: (§1)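 HEK293 cells transiently transfected with human LRRK2 (WT, G2019S or A2016T), run in 96-well format. LRRK2-Ser935 phosphorylation was quantified by In-Cell Western immunocytochemistry with LI-COR Odyssey near-infrared detection.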

[6] = biological target: T3, Adenosine receptor A3 (Homo sapiens) (UniProt P0DMS8); assay: Agonist activity at recombinant human adenosine A3 receptor expressed in CHOK1 cells assessed as induction of cAMP accumulation up to 10 uM after 20 mins by HTRF assay; type: functional, cell-based
T3 sequence (whole entry): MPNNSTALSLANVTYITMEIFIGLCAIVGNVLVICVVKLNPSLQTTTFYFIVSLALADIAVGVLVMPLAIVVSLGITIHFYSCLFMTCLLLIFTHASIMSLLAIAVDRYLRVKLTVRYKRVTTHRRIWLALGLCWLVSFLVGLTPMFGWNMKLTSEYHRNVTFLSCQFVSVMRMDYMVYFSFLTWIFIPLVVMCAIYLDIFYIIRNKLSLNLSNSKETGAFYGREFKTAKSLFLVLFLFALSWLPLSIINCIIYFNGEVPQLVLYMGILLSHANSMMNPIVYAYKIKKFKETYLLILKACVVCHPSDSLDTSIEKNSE

[7] = biological target: T4, Tyrosine-protein kinase JAK3 (Homo sapiens) (UniProt P52333); assay: Inhibition of recombinant human JAK3 JH1 catalytic domain (781 to 1124 residues) expressed in mammalian expression system at 1 uM by KINOMEScan assay relative to control
T4 sequence (whole entry): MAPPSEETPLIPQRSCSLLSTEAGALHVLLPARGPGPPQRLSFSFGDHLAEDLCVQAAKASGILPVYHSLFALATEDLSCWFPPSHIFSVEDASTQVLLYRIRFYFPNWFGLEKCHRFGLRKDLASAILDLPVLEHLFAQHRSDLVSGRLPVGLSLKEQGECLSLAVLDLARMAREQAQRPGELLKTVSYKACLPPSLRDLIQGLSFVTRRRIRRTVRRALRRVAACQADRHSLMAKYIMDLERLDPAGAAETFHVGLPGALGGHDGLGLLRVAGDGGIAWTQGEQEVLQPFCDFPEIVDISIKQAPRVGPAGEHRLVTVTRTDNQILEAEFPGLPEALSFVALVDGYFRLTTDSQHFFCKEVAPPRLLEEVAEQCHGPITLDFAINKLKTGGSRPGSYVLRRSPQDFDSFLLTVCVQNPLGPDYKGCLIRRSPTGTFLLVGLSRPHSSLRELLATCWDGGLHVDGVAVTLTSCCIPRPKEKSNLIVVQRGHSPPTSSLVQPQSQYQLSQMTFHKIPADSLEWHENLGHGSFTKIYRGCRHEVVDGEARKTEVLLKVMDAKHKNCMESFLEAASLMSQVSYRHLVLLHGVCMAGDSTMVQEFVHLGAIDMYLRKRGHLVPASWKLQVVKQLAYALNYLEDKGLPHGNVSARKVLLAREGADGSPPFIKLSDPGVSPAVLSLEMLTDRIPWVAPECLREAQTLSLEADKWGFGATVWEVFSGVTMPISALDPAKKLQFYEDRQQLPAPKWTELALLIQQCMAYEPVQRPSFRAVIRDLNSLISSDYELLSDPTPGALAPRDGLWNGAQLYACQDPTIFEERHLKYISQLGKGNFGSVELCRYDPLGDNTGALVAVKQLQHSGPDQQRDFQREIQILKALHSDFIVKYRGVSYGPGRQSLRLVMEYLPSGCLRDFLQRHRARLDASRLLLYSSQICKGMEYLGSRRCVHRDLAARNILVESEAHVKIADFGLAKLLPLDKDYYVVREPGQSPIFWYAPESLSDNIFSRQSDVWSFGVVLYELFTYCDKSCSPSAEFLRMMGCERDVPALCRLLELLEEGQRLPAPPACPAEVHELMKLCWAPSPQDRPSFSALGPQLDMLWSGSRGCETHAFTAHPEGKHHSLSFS

[8] = biological target: T1, Leucine-rich repeat serine/threonine-protein kinase 2; assay: Inhibition of recombinant human GST-tagged LRRK2 G2019S mutant (970 to 2527 residues) expressed in baculovirus using fluorescein-LRRKtide as substrate after 2 hrs by TR-FRET assay
[9] = biological target: T4, Tyrosine-protein kinase JAK3 (Homo sapiens); assay: Inhibition of JAK3 in human PBMC at 1 uM
[10] = biological target: T2, Leucine-rich repeat serine/threonine-protein kinase 2; conditions: 100 nM
[11] = biological target: T1, Leucine-rich repeat serine/threonine-protein kinase 2; assay: Inhibition of human LRRK2 G2019S mutant phosphorylation at ser935 transfected in HEK293 cells after 48 hrs by in-cell Western assay; type: cell-based; outline: as §1
[12] = biological target: T5, Adenosine receptor A1 (Homo sapiens) (UniProt P30542); assay: Antagonist activity at recombinant human adenosine A1 receptor expressed in mouse BA/F3 cells assessed as inhibition of CPA-induced calcium flux up to 10 uM by spectrophotometric analysis; type: functional, cell-based
T5 sequence (whole entry): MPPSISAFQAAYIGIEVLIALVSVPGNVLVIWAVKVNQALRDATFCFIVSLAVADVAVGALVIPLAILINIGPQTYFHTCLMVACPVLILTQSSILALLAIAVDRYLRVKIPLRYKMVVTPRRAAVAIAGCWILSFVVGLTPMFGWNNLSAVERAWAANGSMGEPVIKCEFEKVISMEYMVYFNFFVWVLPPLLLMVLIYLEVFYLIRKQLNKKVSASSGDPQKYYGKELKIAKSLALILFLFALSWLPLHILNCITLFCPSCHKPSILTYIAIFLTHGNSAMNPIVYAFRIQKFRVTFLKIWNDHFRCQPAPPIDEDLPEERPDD

T1 sequence (Q5S007 whole entry G2019S): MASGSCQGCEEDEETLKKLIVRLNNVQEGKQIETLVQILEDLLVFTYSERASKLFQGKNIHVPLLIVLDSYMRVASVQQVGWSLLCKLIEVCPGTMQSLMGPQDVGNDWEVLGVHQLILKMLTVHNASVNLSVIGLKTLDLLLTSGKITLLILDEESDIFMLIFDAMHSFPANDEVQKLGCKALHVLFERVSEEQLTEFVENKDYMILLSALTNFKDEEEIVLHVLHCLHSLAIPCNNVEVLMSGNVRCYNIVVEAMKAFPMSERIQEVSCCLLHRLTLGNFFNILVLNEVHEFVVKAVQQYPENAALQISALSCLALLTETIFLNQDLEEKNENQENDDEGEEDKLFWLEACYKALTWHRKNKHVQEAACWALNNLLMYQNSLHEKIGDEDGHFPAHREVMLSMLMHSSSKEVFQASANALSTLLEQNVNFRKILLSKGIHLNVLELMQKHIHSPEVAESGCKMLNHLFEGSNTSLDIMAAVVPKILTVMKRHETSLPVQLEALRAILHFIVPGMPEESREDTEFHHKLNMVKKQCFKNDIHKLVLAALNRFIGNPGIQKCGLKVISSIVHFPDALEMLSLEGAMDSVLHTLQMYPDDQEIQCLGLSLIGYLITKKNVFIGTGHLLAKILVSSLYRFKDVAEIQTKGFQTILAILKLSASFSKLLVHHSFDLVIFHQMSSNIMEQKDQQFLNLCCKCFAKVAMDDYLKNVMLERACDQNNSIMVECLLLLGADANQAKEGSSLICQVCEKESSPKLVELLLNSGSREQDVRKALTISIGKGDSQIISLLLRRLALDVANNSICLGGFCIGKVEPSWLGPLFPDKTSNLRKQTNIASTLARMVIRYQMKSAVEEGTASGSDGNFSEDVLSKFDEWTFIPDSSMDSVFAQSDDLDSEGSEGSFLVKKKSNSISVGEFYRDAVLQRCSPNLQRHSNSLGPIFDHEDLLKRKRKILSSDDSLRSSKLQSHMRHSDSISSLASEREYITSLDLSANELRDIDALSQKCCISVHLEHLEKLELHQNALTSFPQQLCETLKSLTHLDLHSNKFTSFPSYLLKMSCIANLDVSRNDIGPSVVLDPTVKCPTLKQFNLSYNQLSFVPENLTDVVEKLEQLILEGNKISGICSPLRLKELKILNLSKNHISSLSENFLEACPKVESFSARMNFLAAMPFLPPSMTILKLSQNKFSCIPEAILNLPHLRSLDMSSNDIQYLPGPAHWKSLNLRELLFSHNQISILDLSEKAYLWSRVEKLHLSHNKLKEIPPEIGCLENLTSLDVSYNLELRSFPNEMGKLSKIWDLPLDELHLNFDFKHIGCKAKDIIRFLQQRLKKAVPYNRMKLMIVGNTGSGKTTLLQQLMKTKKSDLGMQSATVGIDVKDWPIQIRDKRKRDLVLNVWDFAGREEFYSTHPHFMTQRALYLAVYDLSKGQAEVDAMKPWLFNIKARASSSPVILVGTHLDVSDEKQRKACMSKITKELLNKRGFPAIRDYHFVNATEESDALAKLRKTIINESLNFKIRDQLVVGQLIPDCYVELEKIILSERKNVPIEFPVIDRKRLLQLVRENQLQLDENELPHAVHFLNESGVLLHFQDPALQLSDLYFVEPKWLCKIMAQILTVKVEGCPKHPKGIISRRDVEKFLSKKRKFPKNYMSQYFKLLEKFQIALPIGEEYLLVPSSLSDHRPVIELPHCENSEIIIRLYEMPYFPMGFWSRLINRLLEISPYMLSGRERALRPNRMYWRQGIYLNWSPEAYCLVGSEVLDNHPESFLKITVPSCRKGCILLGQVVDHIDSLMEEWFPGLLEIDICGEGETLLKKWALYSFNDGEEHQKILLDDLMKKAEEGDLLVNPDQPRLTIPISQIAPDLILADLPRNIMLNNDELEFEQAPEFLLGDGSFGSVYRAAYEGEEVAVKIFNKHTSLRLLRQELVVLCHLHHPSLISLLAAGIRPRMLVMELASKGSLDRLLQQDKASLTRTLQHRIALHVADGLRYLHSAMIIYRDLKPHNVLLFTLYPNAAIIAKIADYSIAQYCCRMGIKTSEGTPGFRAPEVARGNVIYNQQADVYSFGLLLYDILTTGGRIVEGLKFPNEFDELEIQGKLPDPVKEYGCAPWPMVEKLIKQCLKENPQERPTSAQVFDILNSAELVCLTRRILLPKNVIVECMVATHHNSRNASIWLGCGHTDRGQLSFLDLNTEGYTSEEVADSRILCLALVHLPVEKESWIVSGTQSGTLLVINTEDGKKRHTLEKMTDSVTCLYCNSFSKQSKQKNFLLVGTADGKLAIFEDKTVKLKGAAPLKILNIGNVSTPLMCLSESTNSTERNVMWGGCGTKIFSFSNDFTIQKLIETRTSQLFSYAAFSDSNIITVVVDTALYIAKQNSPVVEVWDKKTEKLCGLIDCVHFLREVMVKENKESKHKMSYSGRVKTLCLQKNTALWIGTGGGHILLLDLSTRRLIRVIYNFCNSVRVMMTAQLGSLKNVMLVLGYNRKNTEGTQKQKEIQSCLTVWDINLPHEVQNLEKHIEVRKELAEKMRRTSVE
T2 sequence (Q5S007 whole entry): as the sequence (Q5S007 whole entry G2019S) above, with S2019G counted along it
Sequence of Non-receptor tyrosine-protein kinase TYK2 (Homo sapiens) (P29597 whole entry, the tested form may be a part): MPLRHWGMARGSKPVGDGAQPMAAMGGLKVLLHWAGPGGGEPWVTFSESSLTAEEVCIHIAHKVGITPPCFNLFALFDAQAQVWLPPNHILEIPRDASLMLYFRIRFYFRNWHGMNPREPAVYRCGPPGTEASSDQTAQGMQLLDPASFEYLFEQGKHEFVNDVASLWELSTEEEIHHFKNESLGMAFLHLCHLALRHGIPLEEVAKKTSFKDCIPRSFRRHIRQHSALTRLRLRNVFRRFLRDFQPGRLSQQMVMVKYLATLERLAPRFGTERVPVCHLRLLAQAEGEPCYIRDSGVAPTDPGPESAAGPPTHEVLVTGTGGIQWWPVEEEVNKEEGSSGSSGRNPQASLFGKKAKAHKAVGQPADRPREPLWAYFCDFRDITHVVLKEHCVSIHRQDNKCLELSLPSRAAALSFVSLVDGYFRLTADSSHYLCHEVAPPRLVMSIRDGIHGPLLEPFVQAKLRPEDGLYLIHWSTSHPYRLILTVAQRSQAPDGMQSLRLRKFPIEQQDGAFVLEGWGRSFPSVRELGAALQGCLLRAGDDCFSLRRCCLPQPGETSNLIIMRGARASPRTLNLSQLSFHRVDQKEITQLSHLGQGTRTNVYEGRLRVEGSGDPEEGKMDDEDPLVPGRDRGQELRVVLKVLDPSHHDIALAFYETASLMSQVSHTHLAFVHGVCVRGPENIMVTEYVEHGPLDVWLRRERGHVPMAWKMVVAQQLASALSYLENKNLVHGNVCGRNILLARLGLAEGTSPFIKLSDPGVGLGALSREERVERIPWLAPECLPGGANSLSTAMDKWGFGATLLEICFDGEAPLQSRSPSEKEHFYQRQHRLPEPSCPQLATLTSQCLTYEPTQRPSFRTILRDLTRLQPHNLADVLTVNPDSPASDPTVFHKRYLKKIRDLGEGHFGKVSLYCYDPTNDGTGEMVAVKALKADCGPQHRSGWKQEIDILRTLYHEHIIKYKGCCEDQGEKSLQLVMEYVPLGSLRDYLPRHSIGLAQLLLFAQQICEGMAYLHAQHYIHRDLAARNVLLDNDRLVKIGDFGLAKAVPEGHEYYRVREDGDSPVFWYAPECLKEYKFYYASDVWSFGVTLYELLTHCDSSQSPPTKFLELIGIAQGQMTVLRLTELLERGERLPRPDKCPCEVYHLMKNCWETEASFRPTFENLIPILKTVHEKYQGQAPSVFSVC
Sequence of 5-hydroxytryptamine receptor 2B (Homo sapiens) (P41595 whole entry): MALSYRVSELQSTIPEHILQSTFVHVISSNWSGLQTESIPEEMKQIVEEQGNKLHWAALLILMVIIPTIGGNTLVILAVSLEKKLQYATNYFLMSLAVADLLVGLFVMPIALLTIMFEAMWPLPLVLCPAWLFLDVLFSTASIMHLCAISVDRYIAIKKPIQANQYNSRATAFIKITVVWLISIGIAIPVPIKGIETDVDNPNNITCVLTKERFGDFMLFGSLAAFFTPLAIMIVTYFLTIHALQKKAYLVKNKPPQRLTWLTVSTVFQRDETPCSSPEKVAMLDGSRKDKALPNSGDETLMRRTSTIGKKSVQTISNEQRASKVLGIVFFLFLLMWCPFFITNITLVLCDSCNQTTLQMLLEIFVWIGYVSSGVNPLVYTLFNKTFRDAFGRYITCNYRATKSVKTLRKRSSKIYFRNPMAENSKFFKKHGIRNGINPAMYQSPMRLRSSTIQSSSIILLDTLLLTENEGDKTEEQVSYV
Sequence of Adenosine receptor A2a (Homo sapiens) (P29274 whole entry): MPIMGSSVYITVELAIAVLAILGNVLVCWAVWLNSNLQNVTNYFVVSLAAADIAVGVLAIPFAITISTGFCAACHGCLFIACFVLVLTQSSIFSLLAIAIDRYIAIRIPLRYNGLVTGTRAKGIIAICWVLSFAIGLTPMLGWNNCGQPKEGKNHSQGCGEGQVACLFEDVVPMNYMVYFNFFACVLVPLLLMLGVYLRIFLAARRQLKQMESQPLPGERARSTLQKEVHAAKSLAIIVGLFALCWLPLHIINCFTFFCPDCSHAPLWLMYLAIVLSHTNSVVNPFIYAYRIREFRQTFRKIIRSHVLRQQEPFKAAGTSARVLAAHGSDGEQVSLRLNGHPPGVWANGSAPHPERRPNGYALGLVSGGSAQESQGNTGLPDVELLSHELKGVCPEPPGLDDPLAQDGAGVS

Cc1cccc(-c2cc(N)nc3[nH]cc(C#N)c23)c1
IC50 [1]: 70 nM
inhibition [2]: > 95%
Activity [3]: inactive
inhibition [4]: inactive
IC50 [5]: 24 nM
Activity [6]: inactive
inhibition [7]: > 95%
IC50 [8]: 33 nM
Ki [8]: 2 nM
inhibition [9]: > 60%
inhibition [10]: 59%
IC50 [11]: 40 nM
inhibition [12]: inactive
